According to ChEMBL document CHEMBL1134547 (J Med Chem, 2001):

Assays:
Dihydrofolate reductase [1] = biological target: T1, Dihydrofolate reductase (Mycobacterium avium, UniProt O30463); assay: Inhibitory activity against dihydrofolate reductase DHFR in Mycobacterium avium
T1 sequence (O30463 whole entry): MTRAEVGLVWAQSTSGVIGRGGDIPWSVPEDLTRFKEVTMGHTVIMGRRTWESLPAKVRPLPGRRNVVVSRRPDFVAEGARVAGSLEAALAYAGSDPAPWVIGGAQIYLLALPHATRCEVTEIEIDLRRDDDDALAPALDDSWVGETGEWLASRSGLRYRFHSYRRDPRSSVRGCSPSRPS

[2] = biological target: T2, Bifunctional dihydrofolate reductase-thymidylate synthase (Toxoplasma gondii, UniProt Q07422); assay: Inhibitory activity against dihydrofolate reductase DHFR in Toxoplasma gondii.
T2 sequence (Q07422 whole entry): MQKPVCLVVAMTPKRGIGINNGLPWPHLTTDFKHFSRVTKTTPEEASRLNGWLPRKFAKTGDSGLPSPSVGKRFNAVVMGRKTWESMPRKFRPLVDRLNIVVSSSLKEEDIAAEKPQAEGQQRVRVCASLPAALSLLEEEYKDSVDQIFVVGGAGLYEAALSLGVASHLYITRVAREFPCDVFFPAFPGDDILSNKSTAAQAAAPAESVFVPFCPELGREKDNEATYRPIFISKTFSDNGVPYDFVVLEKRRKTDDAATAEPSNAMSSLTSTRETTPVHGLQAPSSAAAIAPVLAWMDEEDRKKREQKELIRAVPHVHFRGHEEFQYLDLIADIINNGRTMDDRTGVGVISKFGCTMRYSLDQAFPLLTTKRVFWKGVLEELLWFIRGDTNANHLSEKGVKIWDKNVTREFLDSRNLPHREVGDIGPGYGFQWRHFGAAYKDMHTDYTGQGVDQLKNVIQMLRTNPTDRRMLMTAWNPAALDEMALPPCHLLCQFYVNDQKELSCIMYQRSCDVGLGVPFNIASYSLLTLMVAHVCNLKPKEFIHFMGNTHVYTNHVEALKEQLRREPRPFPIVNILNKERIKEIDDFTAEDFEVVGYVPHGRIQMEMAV

[3] = Selectivity ratio of IC50(rat liver)/IC50(Mycobacterium avium)
Dihydrofolate reductase [4] = biological target: T3, Dihydrofolate reductase (Rattus norvegicus, UniProt Q920D2); assay: Inhibitory activity against dihydrofolate reductase DHFR in rat liver
T3 sequence (Q920D2 whole entry): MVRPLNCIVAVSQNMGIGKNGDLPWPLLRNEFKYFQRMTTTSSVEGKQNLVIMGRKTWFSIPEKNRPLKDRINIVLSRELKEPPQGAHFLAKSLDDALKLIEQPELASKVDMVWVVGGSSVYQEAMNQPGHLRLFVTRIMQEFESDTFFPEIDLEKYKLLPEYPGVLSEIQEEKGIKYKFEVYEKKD

[5] = Inhibition of dihydrofolate reductase DHFR in Pneumocystis carinii.
Procedure, shortened: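 Spectrophotometric DHFR assay following enzymatic reduction of dihydrofolate to tetrahydrofolate with NADPH cofactor. 1 mL mixture in phosphate buffer (40.7 mM, pH 7.4) containing NADPH (0.117 mM), dihydrofolate (0.092 mM), 2-mercaptoethanol (8.9 mM) and 0.018 units DHFR. IC50 is the drug concentration that halves the reduction rate relative to control.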

SMILES | IC50 (Dihydrofolate reductase [4]) [µM] | IC50 [5] [µM] | IC50 (Dihydrofolate reductase [1]) [µM] | IC50 [2] [µM] | Selectivity ratio [3]
CCc1nc(N)nc(N)c1-c1ccc(Cl)c(/N=N/N(CCOC(C)=O)Cc2ccc(C)cc2)c1 | 3.85 | 1.7 | 4.43 | 0.63 | 0.87
CCc1nc(N)nc(N)c1-c1ccc(Cl)cc1 [PYRIMETHAMINE] |  | 3.65 |  |  | 
CCc1nc(N)nc(N)c1-c1ccc(Cl)c(/N=N/N(CCOC(C)=O)Cc2ccc(F)cc2)c1 | 3.83 | 1.91 | 7.46 | 4.4 | 0.51
CCc1nc(N)nc(N)c1-c1ccc(Cl)c(/N=N/N(CCOC(C)=O)Cc2cccc(C)c2)c1 | 5.8 | 5.29 | 25.2 | 5.39 | 0.23
CCc1nc(N)nc(N)c1-c1ccc(Cl)c(/N=N/N(CCOC(C)=O)Cc2ccc([N+](=O)[O-])cc2)c1 | 3.33 | 1.21 | 5.34 | 0.85 | 0.62
CCc1nc(N)nc(N)c1-c1ccc(Cl)c(/N=N/N(CCOC(C)=O)Cc2ccccc2C)c1 | 11.2 | 11.1 | 24.5 | 0.83 | 
CCc1nc(N)nc(N)c1-c1ccc(Cl)c(/N=N/N(CCOC(C)=O)Cc2cccc(F)c2)c1 | 3.87 | 2.22 | 4.07 | 1.25 | 0.95
CCc1nc(N)nc(N)c1-c1ccc(Cl)c(/N=N/N(CCO)CCc2ccccc2)c1 | 4.67 | 0.48 | 5.42 | 1.79 | 0.86
CCc1nc(N)nc(N)c1-c1ccc(Cl)c(/N=N/N(CCOC(C)=O)Cc2cc(OC)cc(OC)c2)c1 | 0.845 | 0.86 | 4.36 | 0.378 | 0.19
CCc1nc(N)nc(N)c1-c1ccc(Cl)c(/N=N/N(CCOC(C)=O)Cc2ccncc2)c1 | 6.19 | 3.46 | 2.03 | 0.64 | 3.05
CCc1nc(N)nc(N)c1-c1ccc(Cl)c(/N=N/N(CCCO)Cc2ccccc2)c1 | 7.35 | 0.68 | 3.9 | 2.01 | 1.88
CCc1nc(N)nc(N)c1-c1ccc(Cl)c(/N=N/N(CCOC(C)=O)Cc2cccc([N+](=O)[O-])c2)c1 | 1.61 | 1.3 | 3.69 | 0.83 | 0.44

More lines, main results first:

IC50 (Dihydrofolate reductase [4]) [µM] | IC50 [5] [µM] | SMILES | IC50 (Dihydrofolate reductase [1]) [µM] | IC50 [2] [µM] | Selectivity ratio [3]
2.1 |  | CCc1nc(N)nc(N)c1-c1ccc(Cl)c(/N=N/N(CCOC(C)=O)Cc2ccc(OC)cc2)c1 |  | 0.44 | 
0.62 | 0.59 | CCc1nc(N)nc(N)c1-c1ccc(Cl)c(/N=N/N(CCOC(C)=O)Cc2ccc3ccccc3c2)c1 |  | 1.05 | 
0.28 | 0.053 | CCc1nc(N)nc(N)c1-c1ccc(Cl)c(/N=N/N(CCOC(C)=O)Cc2cccc3ccccc23)c1 |  | 0.2 | 
 | 2.8 | CCc1nc(N)nc(N)c1-c1ccc(Cl)c(/N=N/N(C)C)c1 |  |  | 
0.39 | 1.4 | CCc1nc(N)nc(N)c1-c1ccc(Cl)c(/N=N/N(CCOC(C)=O)Cc2ccc(OC)c(OC)c2)c1 |  | 0.08 | 
6.44 | 1.09 | CCc1nc(N)nc(N)c1-c1ccc(Cl)c(/N=N/N(CCO)[C@H](C)c2ccccc2)c1 |  | 1.47 | 
 | 0.26 | CCc1nc(N)nc(N)c1-c1ccc(Cl)c(/N=N/N(CCO)Cc2ccccc2)c1 |  |  | 
0.45 | 1.5 | CCc1nc(N)nc(N)c1-c1ccc(Cl)c(/N=N/N(CCOC(C)=O)Cc2cc(OC)c(OC)c(OC)c2)c1 |  | 0.07 | 
6.51 | 1.26 | CCc1nc(N)nc(N)c1-c1ccc(Cl)c(/N=N/N(CCO)[C@@H](C)c2ccccc2)c1 |  | 2.7 | 
14.9 | 92 | CCc1nc(N)nc(N)c1-c1ccc(Cl)c(/N=N/N(CCOC(C)=O)Cc2ccccc2F)c1 |  | 7.8 | 
8.4 | 4.7 | CCc1nc(N)nc(N)c1-c1ccc(Cl)c(/N=N/N(CCOC(C)=O)Cc2ccccc2Cl)c1 |  | 6.1 | 
1.29 | 0.58 | CCc1nc(N)nc(N)c1-c1ccc(Cl)c(/N=N/N(CCOC(C)=O)Cc2cccc(Cl)c2)c1 |  | 1.16 | 
6.62 | 1.35 | CCc1nc(N)nc(N)c1-c1ccc(Cl)c(/N=N/N(CCOC(C)=O)Cc2ccc(C(F)(F)F)cc2)c1 |  | 2.54 | 
0.69 | 0.85 | CCc1nc(N)nc(N)c1-c1ccc(Cl)c(/N=N/N(CCOC(=O)c2ccccc2)Cc2ccccc2)c1 |  | 0.22 | 
3.3 | 1.3 | CCC(=O)OCCN(Cc1ccccc1)/N=N/c1cc(-c2c(N)nc(N)nc2CC)ccc1Cl |  | 0.7 | 
1.8 | 0.94 | CCc1nc(N)nc(N)c1-c1ccc(Cl)c(/N=N/N(CCOC(C)=O)Cc2ccc(Cl)cc2)c1 |  | 0.8 | 
3.7 | 1.2 | CCc1nc(N)nc(N)c1-c1ccc(Cl)c(/N=N/N(CCOC(=O)C(C)C)Cc2ccccc2)c1 |  | 0.66 | 
